Assays:
[1] = Displacement of [3H]DTG from sigma 2 receptor in rat liver membrane after 120 mins; assay type: cell membranes
In short: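 Rat liver membranes (~300 µg protein) incubated with ~5 nM [3H]DTG plus 1 µM (+)-pentazocine to mask σ1 sites, 120 min at room temperature; 10 µM haloperidol defines nonspecific binding; filtration and scintillation counting. One-site nonlinear regression IC50, converted to Ki by Cheng-Prusoff; mean ± SEM.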

[2] = Selectivity for rat liver sigma 2 receptor over guinea pig brain sigma 1 receptor
Heart [3] = test: Biodistribution in heart of mouse EMT6 tumor bearing BALB/c mouse at 10 to 20 uCi after 30 mins; assay type: ADME, organism-based; conditions: in vivo, 0.5 h
In short: (§1)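 EMT-6 cells (5×10^5 in 100 µL PBS) implanted s.c. in scapular region of female Balb/c mice (~2 months, 17-22 g); studied 7-10 days later at ~0.2 cm3 tumor. 18F tracer 10-20 µCi in 100-150 µL saline via tail vein; ≥4 mice per time point; tissue removed at sacrifice, weighed, gamma-counted; %ID/g calculated.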

Brain [4] = test: Biodistribution in brain of EMT6 tumor bearing BALB/c mouse at 10 to 20 uCi after 5 mins; assay type: ADME, organism-based; conditions: in vivo; in short: as §1
Adipose tissue [5] = test: Biodistribution in fat of mouse EMT6 tumor bearing BALB/c mouse at 10 to 20 uCi after 5 mins; assay type: ADME, organism-based; conditions: in vivo; in short: as §1
Adipose tissue [6] = test: Biodistribution in fat of mouse EMT6 tumor bearing BALB/c mouse at 10 to 20 uCi after 30 mins; assay type: ADME, organism-based; conditions: in vivo, 0.5 h; in short: as §1
Adipose tissue [7] = test: Biodistribution in fat of mouse EMT6 tumor bearing BALB/c mouse at 10 to 20 uCi after 120 mins; assay type: ADME, organism-based; conditions: in vivo, 2 h; in short: as §1
Liver [8] = test: Biodistribution in liver of mouse EMT6 tumor bearing BALB/c mouse at 10 to 20 uCi after 120 mins; assay type: ADME, organism-based; conditions: in vivo, 2 h; in short: as §1
Liver [9] = test: Biodistribution in liver of mouse EMT6 tumor bearing BALB/c mouse at 10 to 20 uCi after 5 mins; assay type: ADME, organism-based; conditions: in vivo; in short: as §1
Lung [10] = test: Biodistribution in lung of mouse EMT6 tumor bearing BALB/c mouse at 10 to 20 uCi after 60 mins; assay type: ADME, organism-based; conditions: in vivo, 1 h; in short: as §1
Brain [11] = test: Biodistribution in brain of mouse EMT6 tumor bearing BALB/c mouse at 10 to 20 uCi after 120 mins; assay type: ADME, organism-based; conditions: in vivo, 2 h; in short: as §1
EMT6 [12] = test: Biodistribution in tumor of mouse EMT6 tumor bearing BALB/c mouse at 10 to 20 uCi after 120 mins; assay type: ADME, organism-based; conditions: emt6, 2 h; in short: as §1
Muscle tissue [13] = test: Biodistribution in muscle of mouse EMT6 tumor bearing BALB/c mouse at 10 to 20 uCi after 120 mins; assay type: ADME, organism-based; conditions: in vivo, 2 h; in short: as §1
Liver [14] = test: Biodistribution in liver of mouse EMT6 tumor bearing BALB/c mouse at 10 to 20 uCi after 60 mins; assay type: ADME, organism-based; conditions: in vivo, 1 h; in short: as §1
Heart [15] = test: Biodistribution in heart of mouse EMT6 tumor bearing BALB/c mouse at 10 to 20 uCi after 60 mins; assay type: ADME, organism-based; conditions: in vivo, 1 h; in short: as §1
Bone [16] = test: Biodistribution in bone of mouse EMT6 tumor bearing BALB/c mouse at 10 to 20 uCi after 5 mins; assay type: ADME, organism-based, Bone element; conditions: in vivo; in short: as §1
EMT6 [17] = test: Biodistribution in tumor of EMT6 tumor bearing BALB/c mouse 10 to 20 uCi after 30 mins; assay type: ADME, organism-based; conditions: emt6, 0.5 h; in short: as §1
Bone [18] = test: Biodistribution in bone of mouse EMT6 tumor bearing BALB/c mouse at 10 to 20 uCi after 120 mins; assay type: ADME, organism-based, Bone element; conditions: in vivo, 2 h; in short: as §1
EMT6 [19] = test: Biodistribution in tumor of mouse EMT6 tumor bearing BALB/c mouse at 10 to 20 uCi after 5 mins; assay type: ADME, organism-based; conditions: emt6, 5 min; in short: as §1
Blood [20] = test: Biodistribution in blood of mouse EMT6 tumor bearing BALB/c mouse at 10 to 20 uCi after 5 mins; assay type: ADME, organism-based; conditions: in vivo; in short: as §1
Kidney [21] = test: Biodistribution in kidney of mouse EMT6 tumor bearing BALB/c mouse at 10 to 20 uCi after 120 mins; assay type: ADME, organism-based; conditions: in vivo, 2 h; in short: as §1
Kidney [22] = test: Biodistribution in kidney of mouse EMT6 tumor bearing BALB/c mouse at 10 to 20 uCi after 30 mins; assay type: ADME, organism-based; conditions: in vivo, 0.5 h; in short: as §1
Heart [23] = test: Biodistribution in heart of mouse EMT6 tumor bearing BALB/c mouse at 10 to 20 uCi after 5 mins; assay type: ADME, organism-based; conditions: in vivo; in short: as §1
Bone [24] = test: Biodistribution in bone of mouse EMT6 tumor bearing BALB/c mouse at 10 to 20 uCi after 60 mins; assay type: ADME, organism-based, Bone element; conditions: in vivo, 1 h; in short: as §1
Lung [25] = test: Biodistribution in lung of mouse EMT6 tumor bearing BALB/c mouse at 10 to 20 uCi after 30 mins; assay type: ADME, organism-based; conditions: in vivo, 0.5 h; in short: as §1
Kidney [26] = test: Biodistribution in kidney of mouse EMT6 tumor bearing BALB/c mouse at 10 to 20 uCi after 5 mins; assay type: ADME, organism-based; conditions: in vivo; in short: as §1
Brain [27] = test: Biodistribution in brain of EMT6 tumor bearing BALB/c mouse at 10 to 20 uCi after 60 mins; assay type: ADME, organism-based; conditions: in vivo, 1 h; in short: as §1
Lung [28] = test: Biodistribution in lung of mouse EMT6 tumor bearing BALB/c mouse at 10 to 20 uCi after 5 mins; assay type: ADME, organism-based; conditions: in vivo; in short: as §1
Brain [29] = test: Biodistribution in brain of EMT6 tumor bearing BALB/c mouse at 10 to 20 uCi after 30 mins; assay type: ADME, organism-based; conditions: in vivo, 0.5 h; in short: as §1
Heart [30] = test: Biodistribution in heart of EMT6 tumor bearing BALB/c mouse at 10 to 20 uCi after 120 mins; assay type: ADME, organism-based; conditions: in vivo, 2 h; in short: as §1
Lung [31] = test: Biodistribution in lung of mouse EMT6 tumor bearing BALB/c mouse at 10 to 20 uCi after 120 mins; assay type: ADME, organism-based; conditions: in vivo, 2 h; in short: as §1
Blood [32] = test: Biodistribution in blood of mouse EMT6 tumor bearing BALB/c mouse at 10 to 20 uCi after 120 mins; assay type: ADME, organism-based; conditions: in vivo, 2 h; in short: as §1
Bone [33] = test: Biodistribution in bone of mouse EMT6 tumor bearing BALB/c mouse at 10 to 20 uCi after 30 mins; assay type: ADME, organism-based, Bone element; conditions: in vivo, 0.5 h; in short: as §1
Muscle tissue [34] = test: Biodistribution in muscle of mouse EMT6 tumor bearing BALB/c mouse at 10 to 20 uCi after 30 mins; assay type: ADME, organism-based; conditions: in vivo, 0.5 h; in short: as §1
Kidney [35] = test: Biodistribution in kidney of mouse EMT6 tumor bearing BALB/c mouse at 10 to 20 uCi after 60 mins; assay type: ADME, organism-based; conditions: in vivo, 1 h; in short: as §1
EMT6 [36] = test: Biodistribution in tumor of mouse EMT6 tumor bearing BALB/c mouse at 10 to 20 uCi after 60 mins; assay type: ADME, organism-based; conditions: emt6, 1 h; in short: as §1
Muscle tissue [37] = test: Biodistribution in muscle of EMT6 tumor bearing BALB/c mouse at 10 to 20 uCi after 5 mins; assay type: ADME, organism-based; conditions: in vivo; in short: as §1
Liver [38] = test: Biodistribution in liver of mouse EMT6 tumor bearing BALB/c mouse at 10 to 20 uCi after 30 mins; assay type: ADME, organism-based; conditions: in vivo, 0.5 h; in short: as §1
Adipose tissue [39] = test: Biodistribution in fat of mouse EMT6 tumor bearing BALB/c mouse at 10 to 20 uCi after 60 mins; assay type: ADME, organism-based; conditions: in vivo, 1 h; in short: as §1
Muscle tissue [40] = test: Biodistribution in muscle of mouse EMT6 tumor bearing BALB/c mouse at 10 to 20 uCi after 60 mins; assay type: ADME, organism-based; conditions: in vivo, 1 h; in short: as §1
Blood [41] = test: Biodistribution in blood of mouse EMT6 tumor bearing BALB/c mouse at 10 to 20 uCi after 30 mins; assay type: ADME, organism-based; conditions: in vivo, 0.5 h; in short: as §1
Blood [42] = test: Biodistribution in blood of mouse EMT6 tumor bearing BALB/c mouse at 10 to 20 uCi after 60 mins; assay type: ADME, organism-based; conditions: in vivo, 1 h; in short: as §1
[43] = molecular target: Sigma non-opioid intracellular receptor 1 (Cavia porcellus, UniProt Q60492); test: Displacement of [3H](+)-pentazocine from sigma 1 receptor in guinea pig brain membrane after 90 mins; assay type: cell membranes
In short: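 Guinea pig brain membranes (~300 µg protein) with ~5 nM [3H](+)-pentazocine, 90 min at room temperature; nonspecific binding with 10 µM haloperidol; stopped with ice-cold Tris/NaCl buffer, filtered, scintillation counted. IC50 by nonlinear regression, one-site fit; Ki by Cheng-Prusoff, mean ± SEM.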

Chain of Sigma non-opioid intracellular receptor 1 (Q60492 whole entry): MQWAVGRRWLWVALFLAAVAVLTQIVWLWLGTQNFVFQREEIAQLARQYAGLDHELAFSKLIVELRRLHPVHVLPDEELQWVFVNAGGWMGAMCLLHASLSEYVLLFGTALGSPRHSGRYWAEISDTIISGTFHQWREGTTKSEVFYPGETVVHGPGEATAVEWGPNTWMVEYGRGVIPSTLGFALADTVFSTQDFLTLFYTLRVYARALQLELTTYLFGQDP

Structure (SMILES): COc1cc2c(cc1OC)CN(CCCCNC(=O)c1cc(Br)ccc1OCCF)CC2
- Ki [1]: 0.65 nM
- Ratio Ki [2]: 1660

Structure (SMILES): COc1cc2c(cc1OC)CN(CCCCNC(=O)c1cc(I)ccc1OCC[18F])CC2
- Drug uptake (Heart [3]): 2.37 % ID/g
- Drug uptake (Brain [4]): 0.55 % ID/g
- Drug uptake (Adipose tissue [5]): 2.32 % ID/g
- Drug uptake (Adipose tissue [6]): 1.04 % ID/g
- Drug uptake (Adipose tissue [7]): 0.44 % ID/g
- Drug uptake (Liver [8]): 4.25 % ID/g
- Drug uptake (Liver [9]): 37.26 % ID/g
- Drug uptake (Lung [10]): 2.34 % ID/g
- Drug uptake (Brain [11]): 0.37 % ID/g
- Drug uptake (EMT6 [12]): 1.92 % ID/g
- Drug uptake (Muscle tissue [13]): 0.6 % ID/g
- Drug uptake (Liver [14]): 7.31 % ID/g
- Drug uptake (Heart [15]): 1.61 % ID/g
- Drug uptake (Bone [16]): 2.59 % ID/g
- Drug uptake (EMT6 [17]): 2.81 % ID/g
- Drug uptake (Bone [18]): 1.67 % ID/g
- Drug uptake (EMT6 [19]): 2.54 % ID/g
- Drug uptake (Blood [20]): 4.6 % ID/g
- Drug uptake (Kidney [21]): 3.92 % ID/g
- Drug uptake (Kidney [22]): 17.43 % ID/g
- Drug uptake (Heart [23]): 3.22 % ID/g
- Drug uptake (Bone [24]): 0.99 % ID/g
- Drug uptake (Lung [25]): 4.07 % ID/g
- Drug uptake (Kidney [26]): 36.07 % ID/g
- Drug uptake (Brain [27]): 0.36 % ID/g
- Drug uptake (Lung [28]): 9.71 % ID/g
- Drug uptake (Brain [29]): 0.44 % ID/g
- Drug uptake (Heart [30]): 1 % ID/g
- Drug uptake (Lung [31]): 1.36 % ID/g
- Drug uptake (Blood [32]): 1.92 % ID/g
- Drug uptake (Bone [33]): 1.31 % ID/g
- Drug uptake (Muscle tissue [34]): 1.12 % ID/g
- Drug uptake (Kidney [35]): 9.36 % ID/g
- Drug uptake (EMT6 [36]): 2.72 % ID/g
- Drug uptake (Muscle tissue [37]): 1.52 % ID/g
- Drug uptake (Liver [38]): 17.35 % ID/g
- Drug uptake (Adipose tissue [39]): 0.62 % ID/g
- Drug uptake (Muscle tissue [40]): 0.83 % ID/g
- Drug uptake (Blood [41]): 4.3 % ID/g
- Drug uptake (Blood [42]): 3.39 % ID/g

Structure (SMILES): COc1cc2c(cc1OC)CN(CCCCNC(=O)c1cc(Br)cc(OC)c1OCCF)CC2
- Ki [1]: 386 nM
- Ki [43]: 15300 nM
- Ratio Ki [2]: 40

Structure (SMILES): COc1cc2c(cc1OC)CN(CCCCNC(=O)c1cc(C)ccc1OCCF)CC2
- Ki [1]: 6.95 nM
- Ratio Ki [2]: 48

— ChEMBL document CHEMBL1145439, “Fluorine-18-labeled benzamide analogues for imaging the sigma2 receptor status of solid tumors with positron emission tomography” (J Med Chem, 2007)
